Series [1] has as its system Mus musculus. Kind of series: Black mice were injected intraperitoneally with 100 uMol of test compound and Striatal levels of Dopamine in mice measured after 1 week. The class given is functional. A digest of the protocol:
(§1)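 Male C-57 black mice, 8–10 weeks old, 25–30 g, six per data point. Dosed ip at 100 μmol/kg in 50 μL normal saline every hour for 4 h; controls received saline only. Times counted from the last injection. Striata dissected and stored at −80 °C. Dopamine measured by HPLC with electrochemical detection after alumina extraction, with DHBA as internal standard; reported as ng/mg tissue.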

Series [2] has as its target T1, Amine oxidase [flavin-containing] B (Bos taurus, UniProt P56560).
T1 sequence (P56560 whole entry): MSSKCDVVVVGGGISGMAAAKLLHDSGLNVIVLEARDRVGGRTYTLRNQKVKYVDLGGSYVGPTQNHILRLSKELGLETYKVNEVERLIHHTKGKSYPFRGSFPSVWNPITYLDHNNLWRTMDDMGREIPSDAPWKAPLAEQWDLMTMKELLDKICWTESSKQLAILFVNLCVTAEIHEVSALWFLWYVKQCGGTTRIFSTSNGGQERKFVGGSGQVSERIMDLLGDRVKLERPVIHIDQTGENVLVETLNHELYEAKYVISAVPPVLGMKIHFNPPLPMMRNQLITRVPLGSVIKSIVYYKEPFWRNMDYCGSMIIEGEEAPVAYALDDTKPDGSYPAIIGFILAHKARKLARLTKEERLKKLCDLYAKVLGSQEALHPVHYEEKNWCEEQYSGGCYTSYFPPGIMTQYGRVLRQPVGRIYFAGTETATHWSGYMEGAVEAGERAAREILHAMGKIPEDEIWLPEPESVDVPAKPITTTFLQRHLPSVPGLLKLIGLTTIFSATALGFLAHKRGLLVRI
Kind of series: Binding affinity against Monoamine oxidase B. Put shortly:
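Beef liver mitochondrial MAO-B, purified and cleared of heme protein by sucrose-gradient centrifugation; 0.02 unit enzyme in 50 mM sodium phosphate pH 7.2 with 0.2% (w/v) reduced Triton X-100. Inhibitor at 0–500 μM or 0–100 μM against benzylamine 0.17–3.3 mM. Oxidation followed at 250 nm as initial rates. Lineweaver–Burk plots; Ki taken from secondary replots of slope vs inhibitor concentration.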

For series [3], the target named is T1, Amine oxidase [flavin-containing] B. As to the kind of experiment: Rate of oxidation against monoamine oxidase B. Put shortly: (§2)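 Beef liver mitochondrial MAO-B, purified, 0.1 unit in 50 mM sodium phosphate pH 7.2 with 0.2% reduced Triton X-100. Substrate at 3 mM (3.0 mM). Initial rate of dihydropyridinium product formation read spectrophotometrically at its λmax (345 nm for MPDP⁺, 360 nm for the tricyclic products), in nmol min⁻¹ mL⁻¹. Controls held 10⁻⁶ M pargyline.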

For series [4], the system named is Mus musculus. As to the kind of experiment: (§3) Black mice were injected intraperitoneally with 100 uMol of test compound and Striatal levels of Dopamine in mice measured after 1 month. The class given is functional. A digest of the protocol: as §1
Series [5] has as its system Mus musculus. Kind of series: Black mice were injected intraperitoneally with 100 uMol of test compound and Striatal levels of Dopamine in mice measured after 24 hours. The class given is functional. Put shortly:
as §1

Series [6] deals with Mus musculus. As to the kind of experiment: (§4) Black mice were injected intraperitoneally with 100 uMol /kg of test compound and Striatal levels of dopamine in mice measured after 4 hours. The class given is functional. Put shortly:
as §1

Series [7] deals with T2, Dopamine receptor (Mus musculus) (UniProt P51436+Q8BLD9+Q61616+P61168+P30728). Described as §4. In kind it is functional. A digest of the protocol:
as §1

Series [8] has as its target T2, Dopamine receptor (Mus musculus). The description is as §3. In kind it is functional. Put shortly: as §1
Series [9] deals with T1, Amine oxidase [flavin-containing] B. Kind of series: Rate of oxidation against monoamine oxidase-B (MAO-B). Put shortly:
as §2

Series [10] concerns the target T2, Dopamine receptor (Mus musculus). As to the kind of experiment: Black mice were injected intraperitoneally with 100 uMol of test compound and Striatal levels of dopamine in mice measured after 24 hours. The class given is functional. A digest of the protocol:
as §1

For series [11] the target is unchanged. Kind of series: Black mice were injected intraperitoneally with 100 uMol of test compound and Striatal levels of dopamine in mice measured after 1 week. The class given is functional. A digest of the protocol:
as §1

For the compound `CN1CCC2=C(Cc3ccccc32)C1`, the Dopamine level with Mus musculus [1] turned out to be 18.2 ng/mg; with Mus musculus [4], 21.9 ng/mg; with Mus musculus [5], 24.5 ng/mg; in the series with Mus musculus [6] it was 6.5 ng/mg. In addition, the Ki (commonly a measure of affinity in units of concentration, obtained from inhibition or displacement) in series [2] was 75 µM. In addition, the Rate of oxidation in [3] is given as 0.21 nM min-1 ml-1.

Turning to `CN1CC=C(c2ccccc2)CC1`, the Dopamine level in series [7] was 4.8 ng/mg; in series [8], 5 ng/mg; in [10], 6.5 ng/mg; in [11] it was 2.7 ng/mg. In [9], this compound had a Rate of oxidation of 25.87 nM min-1 ml-1.

On to `CN1CCC2C(=Cc3ccccc32)C1` (centres undefined), for which the Dopamine level stood at 16.4 ng/mg in the series with Mus musculus [1], 19.2 ng/mg in the series with Mus musculus [4], 30.3 ng/mg with Mus musculus [5] and 4.3 ng/mg in the series with Mus musculus [6]. In addition, the affinity in series [2] corresponds to a Ki of 65 µM. Besides, the Rate of oxidation in series [3] was determined as 0 nM min-1 ml-1.

The compound `CN1CCc2c([nH]c3ccccc23)C1` yielded an inhibition constant (Ki) in [2] of 400 µM. Also, the Rate of oxidation in series [3] is listed as 0.1 nM min-1 ml-1.
